Experimental data published in paper PMC8900268 (Journal of medicinal chemistry, 2021).

What was measured:
Type in all cases: cell-based
RS4;11 cells = test: MTS cell viability assay in RS4
[1] = biological target: {BCL-2:compound:VCB} ternary complexes (Homo sapiens, UniProt P10415+P40337); test: NanoBRET ternary complex formation with BCL-2 and VCB in live 293T cells; conditions: 6 h
Summary of the method: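 HEK 293T cells were transfected with 1 μg HaloTag-VHL, 10 ng HiBit-BCL-2 and 10 ng LgBit. After 24 h, 2×10^4 cells/well were placed in phenol-red-free Opti-MEM with 4% FBS ± HaloTag NanoBRET 618 ligand overnight at 37 °C. Serially diluted test compound was added for 6 h, then Nano-Glo substrate. mBRET ratio calculated. Mean ± s.e.m. of two independent experiments in triplicate.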

BCL-XL = BCL-XL (Homo sapiens, UniProt Q07817); test: BCL-XL degradation in MOLT-4 cells by western blotting
Summary of the method: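 MOLT-4 cells were exposed to test compound for 16 h across a concentration range. Other arms: 100 nM time course; 100 nM for 16 h, then washout; and pretreatment with 10 μM VHL-032 or 1 μM MG-132 before 12 h exposure. Lysates were immunoblotted for BCL-XL and β-actin. Band densities were normalised to β-actin. Mean ± SD of three independent experiments in triplicate.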

BCL-2:Bim interaction = BCL-2:Bim interaction (Homo sapiens, UniProt P10415); test: Co-immunoprecipitation of Bim with BCL-2 in RS4; conditions: RS4;11 cells, 12 h, immunoprecipitation with BCL-2
Summary of the method: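 RS4;11 cells were treated with test compound for 12 h, ±VHL-032. Lysis in IP buffer with protease/phosphatase inhibitors, then 15000 rpm spin. 1 mg lysate was precleared with mouse IgG and protein A/G agarose for 1 h at 4 °C. IP with 2 μg anti-BCL-2 (or IgG) overnight at 4 °C, then beads for 2 h. After three washes, immunoblotted for Bim. Inputs probed for Bim, BCL-2 and β-actin. Two independent experiments.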

SMILES | IC50 (RS4;11 cells; Homo sapiens, RS4-11, 48 h, read-out: IC50, cell-killing potency in RS4;11) [nM] | formation of {BCL-2:compound:VCB} ternary complexes in live cells [1] | activity loss (IC50 change) after pre-treatment with VHL-032 (RS4;11 cells; RS4;11 cells, 48 h, pre-treatment with VHL-032 (10 μM)) | BCL-XL degradation (in words) (BCL-XL) | effect on BCL-2:Bim interaction (BCL-2:Bim interaction)
Cc1ncsc1-c1ccc([C@H](C)NC(=O)[C@@H]2C[C@@H](O)CN2C(=O)[C@@H](NC(=O)CCCCCC(=O)NCC2(C)CCC(c3ccc(Cl)cc3)=C(CN3CCN(c4ccc(C(=O)NS(=O)(=O)c5ccc(N[C@H](CCN6CCOCC6)CSc6ccccc6)c(S(=O)(=O)C(F)(F)F)c5)cc4)CC3)C2)C(C)(C)C)cc1 (stereo partly drawn) [PP2, N^1-((4’-Chloro-4-methyl-6-((4-(4-(((4-(((R)-4-morpholino-1-(phenylthio)butan-2-yl)amino)-3-((trifluoromethyl)sulfonyl)phenyl)sulfonyl)carbamoyl)phenyl)piperazin-1-yl)methyl)-2,3,4,5-tetrahydro-[1,1’-biphenyl]-4-yl)methyl)-N^7-((S)-1-((2S,4R)-4-hydroxy-2-(((S)-1-(4-(4-methylthiazol-5-yl)phenyl)ethyl)carbamoyl)pyrrolidin-1-yl)-3,3-dimethyl-1-oxobutan-2-yl)heptanediamide] | 234 ± 21.6 | – | – | – | –
Cc1ncsc1-c1ccc([C@H](C)NC(=O)[C@@H]2C[C@@H](O)CN2C(=O)[C@@H](NC(=O)CCCCCCCCC(=O)NCC2(C)CCC(c3ccc(Cl)cc3)=C(CN3CCN(c4ccc(C(=O)NS(=O)(=O)c5ccc(N[C@H](CCN6CCOCC6)CSc6ccccc6)c(S(=O)(=O)C(F)(F)F)c5)cc4)CC3)C2)C(C)(C)C)cc1 (stereo partly drawn) [PP5, N^1-((4’-Chloro-4-methyl-6-((4-(4-(((4-(((R)-4-morpholino-1-(phenylthio)butan-2-yl)amino)-3-((trifluoromethyl)sulfonyl)phenyl)sulfonyl)carbamoyl)phenyl)piperazin-1-yl)methyl)-2,3,4,5-tetrahydro-[1,1’-biphenyl]-4-yl)methyl)-N^10-((S)-1-((2S,4R)-4-hydroxy-2-(((S)-1-(4-(4-methylthiazol-5-yl)phenyl)ethyl)carbamoyl)pyrrolidin-1-yl)-3,3-dimethyl-1-oxobutan-2-yl)decanediamide] | – | able to form | – | – | –
Cc1ncsc1-c1ccc([C@H](C)NC(=O)[C@@H]2C[C@H](O)CN2C(=O)[C@@H](NC(=O)CCCCCCCCC(=O)NC[C@]2(C)CCC(c3ccc(Cl)cc3)=C(CN3CCN(c4ccc(C(=O)NS(=O)(=O)c5ccc(N[C@H](CCN6CCOCC6)CSc6ccccc6)c(S(=O)(=O)C(F)(F)F)c5)cc4)CC3)C2)C(C)(C)C)cc1 [PZ703b-NC] | – | could not | no significant IC50 value changes | did not induce BCL-XL degradation | minimal effect
